Among the data in ChEMBL document CHEMBL1143935, “Synthesis and biological evaluation of novel dimiracetam derivatives useful for the treatment of neuropathic pain” (Bioorg Med Chem, 2008) are Activity values, retold here.

Structures are written as SMILES. Calls of active or inactive are those of the source.

In series [1] the test system is Rattus norvegicus. As to the kind of experiment: Antihyperalgesic activity in Sprague-Dawley rat assessed as lesioned paw pressure threshold at 30 ug/kg, icv after 60 mins. Type of series: functional. The gist of the method:
(§1)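 Sciatic nerve-ligated (chronic constriction injury, Bennett–Xie) male Sprague–Dawley rats, 150–200 g, dosed i.c.v.; saline served as vehicle. Paw withdrawal threshold (g) of the lesioned paw was read by analgesimeter before dosing and at 30, 45 and 60 min, max force 240 g. Baseline outliers (<40 g, >75 g) were excluded. Mean ± SEM of 8–14 rats; ANOVA with Fisher PLSD.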

Series [2] deals with Rattus norvegicus. As to the kind of experiment: Antihyperalgesic activity in Sprague-Dawley rat assessed as lesioned paw pressure threshold at 30 ug/kg, icv after 30 mins. Type of series: functional. An outline of the steps: as §1
Series [3] deals with Rattus norvegicus. Nature of the series: Antihyperalgesic activity in Sprague-Dawley rat assessed as lesioned paw pressure threshold at 30 ug/kg, icv after 45 mins. The format is functional. An outline of the steps:
as §1

The test system of series [4] is Rattus norvegicus. Nature of the series: Antihyperalgesic activity in Sprague-Dawley rat assessed as lesioned paw pressure threshold at 500 ug/kg, icv after 45 mins. The format is functional. An outline of the steps:
(§2)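 Male Sprague–Dawley rats, 150–200 g, with right sciatic nerve chronic constriction injury (Bennett–Xie). Compound given i.c.v. and withdrawal threshold (g) on lesioned and contralateral paws measured with an analgesimeter before dosing and at 30, 45, 60 min. Pre-dose scores outside 40–75 g excluded; 240 g maximum force. 8–14 rats per group; ANOVA with Fisher's PLSD.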

For series [5], the system named is Rattus norvegicus. Nature of the series: Antihyperalgesic activity in Sprague-Dawley rat assessed as lesioned paw pressure threshold at 500 ug/kg, icv after 30 mins. The format is functional. The gist of the method: as §2
Series [6] relates to Rattus norvegicus. Nature of the series: Antihyperalgesic activity in Sprague-Dawley rat assessed as lesioned paw pressure threshold at 500 ug/kg, icv after 60 mins. Type of series: functional. The gist of the method:
as §2

Series [7] deals with Rattus norvegicus. Nature of the series: Analgesic activity against nerve injury-induced hyperalgesia in Sprague-Dawley rat assessed as increase in lesional paw pressure threshold at 30 mg/kg, po after 30 to 60 mins. The format is functional, organism-based. The arrangement: dose 30 mg/kg. The gist of the method: (§3)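 Male Sprague–Dawley rats (150–200 g) given a chronic constriction injury: loose ligatures on the right common sciatic nerve (Bennett–Xie), under chloral hydrate anaesthesia. Oral dosing. Analgesimeter paw pressure; withdrawal force in g recorded before and 30, 45, 60 min after dosing, cut-off 240 g. Rats below 40 g or above 75 g at baseline were excluded. Mean ± SEM, 6–11 rats; ANOVA with Fisher PLSD.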

Series [8] relates to Rattus norvegicus. Nature of the series: Analgesic activity against streptozotocin-induced hyperalgesia in Sprague-Dawley rat assessed as increase in paw mechanical threshold at 50 mg/kg, po. Type of series: functional, organism-based. The arrangement: dose 50 mg/kg. An outline of the steps:
(§4)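 Male Sprague–Dawley rats (150–200 g) were given streptozotocin 50 mg/kg ip and tested 21 days later. Oral dosing; paw pressure analgesimeter read as the force (g) at first struggling, before and at 30–60 min after dosing, cut-off 240 g. Rats below 40 g or above 75 g at baseline were excluded. Mean ± SEM, 9–10 rats; ANOVA with Fisher PLSD.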

Series [9] relates to Rattus norvegicus. As to the kind of experiment: Antihyperalgesic activity in Sprague-Dawley rat assessed as lesioned paw pressure threshold at 10 ug/kg, icv after 45 mins. The format is functional. An outline of the steps:
as §1

In series [10] the test system is Rattus norvegicus. Nature of the series: Antihyperalgesic activity in Sprague-Dawley rat assessed as lesioned paw pressure threshold at 10 ug/kg, icv after 30 mins. The format is functional. An outline of the steps:
as §1

The subject of series [11] is Rattus norvegicus. As to the kind of experiment: Neurotoxicity in Sprague-Dawley rat assessed as behavioural impairment at 100 mg/kg, po by rotarod test. Type of series: toxicity, organism-based. The arrangement: dose 100 mg/kg, route oral. The following applies: in vivo. An outline of the steps: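 Rotarod motor incoordination test in male Sprague–Dawley rats: animals walk against the rotating drum for 30 s, and the readout is the number of falls in 30 s.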

In series [12] the test system is Rattus norvegicus. Nature of the series: Antihyperalgesic activity in Sprague-Dawley rat assessed as lesioned paw pressure threshold at 10 ug/kg, icv after 60 mins. The format is functional. An outline of the steps: as §1
The subject of series [13] is Rattus norvegicus. Nature of the series: Analgesic activity against nerve injury-induced hyperalgesia in Sprague-Dawley rat assessed as increase in lesional paw pressure threshold at 10 mg/kg, po after 30 to 60 mins. Set-up: dose 10 mg/kg. Type of series: functional, organism-based. An outline of the steps: as §3
Series [14] relates to Rattus norvegicus. As to the kind of experiment: Analgesic activity against streptozotocin-induced hyperalgesia in Sprague-Dawley rat assessed as increase in paw mechanical threshold at 100 mg/kg, po. Type of series: functional, organism-based. The arrangement: dose 100 mg/kg. An outline of the steps: as §4
Series [15] concerns Rattus norvegicus. Nature of the series: Analgesic activity against nerve injury-induced hyperalgesia in Sprague-Dawley rat assessed as increase in lesional paw pressure threshold at 50 mg/kg, po after 30 to 60 mins. Set-up: dose 50 mg/kg. Type of series: functional, organism-based. An outline of the steps:
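Male Sprague–Dawley rats, 150–200 g, with chronic constriction injury (loose ligatures on right common sciatic nerve, chloral hydrate anaesthesia); oral dosing. Paw pressure analgesimeter measured withdrawal/first-struggle force (g) on lesioned and contralateral paws before and 30, 45, 60 min after dosing. Pre-dose scores below 40 g or above 75 g excluded; 240 g cutoff. Means of 6–11 rats; ANOVA with Fisher's PLSD.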

The species named for series [16] is Rattus norvegicus. Nature of the series: Analgesic activity against streptozotocin-induced hyperalgesia in Sprague-Dawley rat assessed as increase in paw mechanical threshold. The format is functional, organism-based. An outline of the steps:
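Male Sprague–Dawley rats, 150–200 g, given streptozotocin 50 mg/kg ip and tested 21 days later; compound given orally at 30–100 mg/kg, with non-diabetic controls. Paw pressure analgesimeter recorded force (g) causing first struggle before and 30, 45, 60 min after dosing; 240 g cutoff. Means of 9–10 rats; ANOVA with Fisher's PLSD.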

Series [17] relates to Rattus norvegicus. Nature of the series: Antihyperalgesic activity in Sprague-Dawley rat assessed as lesioned paw pressure threshold at 100 ug/kg, icv after 60 mins. Type of series: functional. An outline of the steps: as §1
Series [18] concerns Rattus norvegicus. Nature of the series: Antihyperalgesic activity in Sprague-Dawley rat assessed as lesioned paw pressure threshold at 100 ug/kg, icv after 45 mins. The format is functional. An outline of the steps: as §1
In series [19] the test system is Rattus norvegicus. Nature of the series: Antihyperalgesic activity in Sprague-Dawley rat assessed as lesioned paw pressure threshold at 100 ug/kg, icv after 30 mins. Type of series: functional. An outline of the steps: as §1

As for `O=C1CCC2N1CC(=O)N2c1ccccc1` (stereo not drawn), the Activity with Rattus norvegicus [1] is listed as 53.3 g; with Rattus norvegicus [2], 51.7 g; in the series with Rattus norvegicus [3], 52.7 g.
As to `CC[C@@H](C(N)=O)N1CCCC1=O` [LEVETIRACETAM], the Activity with Rattus norvegicus [4] is on record as 52.1; with Rattus norvegicus [5], 51.8; in the series with Rattus norvegicus [6], 49.3.
For `Cc1ccc(N2C(=O)CN3C(=O)CCC32)cc1` (stereo not drawn), the outcome in the series with Rattus norvegicus [7], with Rattus norvegicus [8] and with Rattus norvegicus [14] was Active. For the same compound, the Activity in the series with Rattus norvegicus [9] was 57.4 g; in the series on Rattus norvegicus [10], 54 g; in the series with Rattus norvegicus [11], “Non-toxic”; with Rattus norvegicus [12] it was 45.4 g. Also, in the series with Rattus norvegicus [13], the outcome was inactive.
`Cc1ccccc1N1C(=O)CN2C(=O)CCC21` (stereo not drawn): the Activity with Rattus norvegicus [1] was 54.8 g; in the series with Rattus norvegicus [2], 46.7 g; in the series with Rattus norvegicus [3], 55.3 g.
Taken in the same sequence, the figures for `NCC1(CC(=O)O)CCCCC1` [GABAPENTIN] were 46.1 g, 46.3 g and 43.5 g.
Regarding `N#Cc1cccc(N2C(=O)CN3C(=O)CCC32)c1` (stereo not drawn), the result with Rattus norvegicus [15] was Active. The Activity result in the series listed under Rattus norvegicus [16] is “Dose-dependent effect”; in the series with Rattus norvegicus [1], 46.8 g; in the series on Rattus norvegicus [11], “Non-toxic”; in the series on Rattus norvegicus [2], 49.7 g; in the series with Rattus norvegicus [3], 55.4 g.
In the case of `Cc1cccc(N2C(=O)CN3C(=O)CCC32)c1` (stereo not drawn), the Activity with Rattus norvegicus [9] was determined as 63.4 g; in the series with Rattus norvegicus [10] it was 59.3 g; in the series on Rattus norvegicus [12] it was 51.2 g.
`CC(C)c1cccc(N2C(=O)CN3C(=O)CCC32)c1` (stereo not drawn): the Activity in the series on Rattus norvegicus [1] is recorded as 42.5 g; with Rattus norvegicus [2] it was 48.5 g; in the series on Rattus norvegicus [3] it was 43.7 g.
The like results for `Cc1cccc(C)c1NC(=O)CN1CCCC1=O` [NEFIRACETAM] were, in that order, 47.6 g, 46.7 g and 49.5 g.
For `N#Cc1ccc(N2C(=O)CN3C(=O)CCC32)cc1` (stereo not drawn), the result with Rattus norvegicus [15] was Active. Moreover, the Activity in the series with Rattus norvegicus [9] is 55.3 g; in the series listed under Rattus norvegicus [16] it was “Dose-dependent effect”; in the series with Rattus norvegicus [10] it was 59.4 g; in the series with Rattus norvegicus [12] it was 58.2 g.
Consider `O=C1CN2C(=O)CCC2N1` (stereo not drawn) [DIMIRACETAM], for which the Activity was 39.2 g with Rattus norvegicus [17], 42.8 g with Rattus norvegicus [18] and 41 g in the series with Rattus norvegicus [19].
